# Results: PubChem BioAssay AID488986 (Sanford-Burnham Center for Chemical Genomics, 2010)
# Active and inactive are the calls of the source.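 The calls were made as follows: active = mean EC50 below 10 µM; inactive = the rest.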
# Target: Type-1 angiotensin II receptor (Homo sapiens) (UniProt P30556)
# Experiment: AT1 receptor agonists, beta-arrestin recruitment, SAR follow-up, selectivity assay for APJ agonist project, cell-based, CHO-K1 PathHunter, luminescence, set 2 (AID 488986)
# Details: CHO-K1 AGTR1 PathHunter beta-arrestin, 90 min
# Outline: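 System: CHO-K1 human AT1 beta-arrestin recruitment cells; compound dosing: dose-response series, DMSO 1.32% final; times: cells overnight, compounds 90 min 25 °C, reagent 60 min; signal: luminescence from complemented beta-galactosidase fragments after detection reagent; controls: angiotensin II 1 µM final as high control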
# Sequence of Type-1 angiotensin II receptor (Homo sapiens) (P30556 whole entry, looked up): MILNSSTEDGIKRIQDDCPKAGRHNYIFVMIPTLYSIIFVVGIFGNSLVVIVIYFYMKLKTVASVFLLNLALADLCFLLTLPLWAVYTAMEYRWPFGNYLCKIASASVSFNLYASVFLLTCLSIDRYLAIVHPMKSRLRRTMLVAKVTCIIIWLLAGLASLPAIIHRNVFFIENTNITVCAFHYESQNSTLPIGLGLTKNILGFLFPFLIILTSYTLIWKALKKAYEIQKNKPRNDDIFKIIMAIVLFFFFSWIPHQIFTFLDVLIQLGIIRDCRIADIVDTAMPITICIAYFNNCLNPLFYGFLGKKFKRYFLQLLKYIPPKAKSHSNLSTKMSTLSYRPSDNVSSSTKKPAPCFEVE
row,Structure (SMILES),EC50
1,CC1=CC(=O)C(C2CCCCC2)=C/C1=N/OS(=O)(=O)c1ccccc1,> 79 µM (inactive)
2,CCc1nnc(NC(=O)CSc2nc3cccnc3n2Cc2ccccc2)s1,> 79 µM (inactive)
3,Cc1cc(C)n2nc3nc(N4CCCCC4)nc(-c4ccccc4)c3c2n1,> 79 µM (inactive)
4,CCOc1cc2[nH]c(=S)n(CCN3CCCCC3CC)c(=O)c2cc1OCC (stereo not drawn),> 79 µM (inactive)
5,CC1=CC(=NOS(=O)(=O)c2ccccc2)C(C)=CC1=O,> 79 µM (inactive)
6,CC1=C/C(=N/OS(=O)(=O)c2ccccc2)C(C(C)C)=CC1=O,> 79 µM (inactive)
7,CCN1C(=O)/C(=C/C=C2/SC(c3ccccc3)=C(c3ccccc3)N2CC)SC1=S,> 79 µM (inactive)
8,CC1=CC(=O)C=C/C1=N/OS(=O)(=O)c1ccc(C)cc1,> 79 µM (inactive)
9,CCOc1ccc(S(=O)(=O)Nc2nc(-c3ccccc3)cs2)cc1,> 79 µM (inactive)
10,Cc1cc(O)c(C2CCCCC2)cc1N=O,> 79 µM (inactive)
11,CCc1nnc(NC(=O)CSc2nc3cccnc3n2C2CCCCC2)s1,> 79 µM (inactive)
12,CC1=CC(=O)C(C(C)(C)C)=C/C1=N/OS(=O)(=O)c1ccccc1,> 79 µM (inactive)
13,CCOc1cc2[nH]c(=S)n(CCCC(=O)NCc3ccccn3)c(=O)c2cc1OCC,> 79 µM (inactive)
14,CCCCN(C)CCn1c(=S)[nH]c2cc(OCC)c(OCC)cc2c1=O,> 79 µM (inactive)
15,CCN1C(c2ccccc2)=C(c2ccccc2)S/C1=C\C=C1/SC(=S)N(C)C1=O,4.96 µM
16,CCOc1cc2[nH]c(=S)n(CCN3CCC(C)CC3)c(=O)c2cc1OCC,> 79 µM (inactive)
17,CCN1C(=O)/C(=C/C=C2/Sc3ccccc3N2CC)SC1=S,> 79 µM (inactive)
18,CC(C)C1=CC(=NOS(=O)(=O)c2ccccc2)C=C(C(C)C)C1=O,> 79 µM (inactive)
